Measurements reported in paper PMC7396962 (Xenobiotica; the fate of foreign compounds in biological …, 2020).
In brackets after ≈: the same amount, converted by molar mass.

What was measured:
UGT1A8 = target: T1, UGT1A8 (Homo sapiens, UniProt Q9HAW9); experiment: Glucuronidation of CA by recombinant UGT1A8; type: in vitro ADME; conditions: formation of the glucuronide from CA
T1 sequence (Q9HAW9 26-530): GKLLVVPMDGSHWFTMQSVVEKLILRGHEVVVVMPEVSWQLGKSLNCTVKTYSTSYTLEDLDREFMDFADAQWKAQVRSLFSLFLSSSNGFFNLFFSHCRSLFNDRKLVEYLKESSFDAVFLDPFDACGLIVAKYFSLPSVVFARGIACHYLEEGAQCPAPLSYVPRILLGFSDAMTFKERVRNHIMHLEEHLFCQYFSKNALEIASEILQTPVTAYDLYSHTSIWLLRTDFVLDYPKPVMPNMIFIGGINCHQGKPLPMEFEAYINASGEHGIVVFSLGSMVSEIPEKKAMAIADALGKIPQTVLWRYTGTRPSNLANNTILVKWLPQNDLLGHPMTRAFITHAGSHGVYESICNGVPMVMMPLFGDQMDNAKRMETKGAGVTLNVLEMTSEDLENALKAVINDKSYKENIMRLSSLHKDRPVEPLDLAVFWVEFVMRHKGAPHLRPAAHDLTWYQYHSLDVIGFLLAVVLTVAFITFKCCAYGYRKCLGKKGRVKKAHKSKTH

UGT1A1 = target: T2, UGT1A1 (Homo sapiens, UniProt P22309); type: in vitro ADME; conditions: panel of HLMs (n = 9), substrate 10 μM, p = 0.049
T2 sequence (P22309 26-533): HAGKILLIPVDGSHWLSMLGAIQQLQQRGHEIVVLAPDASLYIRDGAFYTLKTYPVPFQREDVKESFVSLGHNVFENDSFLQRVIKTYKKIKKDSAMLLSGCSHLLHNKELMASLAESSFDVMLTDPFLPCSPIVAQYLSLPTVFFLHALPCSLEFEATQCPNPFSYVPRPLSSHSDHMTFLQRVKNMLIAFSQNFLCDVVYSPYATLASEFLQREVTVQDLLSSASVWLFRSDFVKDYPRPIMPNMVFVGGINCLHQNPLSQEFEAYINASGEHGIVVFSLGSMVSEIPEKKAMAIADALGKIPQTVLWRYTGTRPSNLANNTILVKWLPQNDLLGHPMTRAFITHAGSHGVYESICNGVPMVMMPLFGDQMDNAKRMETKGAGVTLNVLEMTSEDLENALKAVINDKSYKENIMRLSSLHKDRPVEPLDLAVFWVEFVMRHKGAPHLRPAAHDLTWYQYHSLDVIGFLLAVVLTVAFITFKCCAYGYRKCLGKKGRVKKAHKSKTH

MRP4 = target: T3, MRP4 (Homo sapiens, UniProt O15439); experiment: Glucuronide excretion in HeLa1A1 cells with knock-down of MRP4; type: cell-based; conditions: knock-down of MRP4 transporter
T3 sequence (O15439 1-1325): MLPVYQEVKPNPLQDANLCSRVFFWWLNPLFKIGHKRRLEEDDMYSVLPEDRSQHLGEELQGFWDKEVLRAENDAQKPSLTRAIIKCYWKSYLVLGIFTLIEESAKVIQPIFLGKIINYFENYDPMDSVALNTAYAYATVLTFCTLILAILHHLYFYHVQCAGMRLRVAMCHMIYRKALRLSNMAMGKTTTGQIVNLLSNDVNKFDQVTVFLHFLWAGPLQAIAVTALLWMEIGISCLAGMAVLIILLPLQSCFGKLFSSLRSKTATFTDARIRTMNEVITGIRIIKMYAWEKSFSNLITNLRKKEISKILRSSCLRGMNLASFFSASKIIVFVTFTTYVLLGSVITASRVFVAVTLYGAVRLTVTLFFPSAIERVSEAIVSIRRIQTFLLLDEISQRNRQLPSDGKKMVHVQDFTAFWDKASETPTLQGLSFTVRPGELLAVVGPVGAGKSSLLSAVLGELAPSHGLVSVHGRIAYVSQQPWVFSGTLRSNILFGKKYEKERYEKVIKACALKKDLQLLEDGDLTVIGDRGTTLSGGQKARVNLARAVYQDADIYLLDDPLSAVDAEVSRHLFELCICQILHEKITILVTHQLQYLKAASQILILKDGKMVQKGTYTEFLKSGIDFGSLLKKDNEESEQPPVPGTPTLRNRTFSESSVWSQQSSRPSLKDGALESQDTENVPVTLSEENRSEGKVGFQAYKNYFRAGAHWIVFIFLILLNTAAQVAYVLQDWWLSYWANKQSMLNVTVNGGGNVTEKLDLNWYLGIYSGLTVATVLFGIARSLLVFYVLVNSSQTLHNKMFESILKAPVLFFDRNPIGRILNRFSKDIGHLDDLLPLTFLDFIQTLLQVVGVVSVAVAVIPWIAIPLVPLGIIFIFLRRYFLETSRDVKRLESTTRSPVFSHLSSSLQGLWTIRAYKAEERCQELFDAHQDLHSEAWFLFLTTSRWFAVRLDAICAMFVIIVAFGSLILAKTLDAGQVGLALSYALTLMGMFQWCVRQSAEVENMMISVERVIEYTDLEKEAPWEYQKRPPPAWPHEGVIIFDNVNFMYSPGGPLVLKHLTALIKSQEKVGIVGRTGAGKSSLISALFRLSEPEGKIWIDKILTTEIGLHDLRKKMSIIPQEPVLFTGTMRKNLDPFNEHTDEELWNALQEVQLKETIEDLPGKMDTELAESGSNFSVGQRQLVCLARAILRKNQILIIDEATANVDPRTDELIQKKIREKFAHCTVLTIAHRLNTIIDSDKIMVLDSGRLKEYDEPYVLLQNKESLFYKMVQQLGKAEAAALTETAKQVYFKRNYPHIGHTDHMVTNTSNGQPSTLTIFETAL
Outline: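 HeLa1A1 cells at ~50% confluence transiently transfected with transporter shRNA plasmid (10 μg/mL); medium replaced at 6 h; scrambled shRNA as control. At confluence cells washed and incubated with test compound in HBSS. Extracellular glucuronide sampled over 2 h and intracellular glucuronide measured at the end. ER = V·dC/dt, CLapp = ER/Ci, fmet calculated; triplicate.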

[1] = system: severe acute respiratory syndrome coronavirus papain-like protease; conditions: read-out: inhibitory effects on severe acute respiratory syndrome coronavirus papain-like protease; cited from earlier work
human carboxylesterase 2 = conditions: ref Li et al., 2015, cited from earlier work
[2] = system: Hep3B hepatocellular carcinoma cell line; conditions: cited from earlier work

CC(C)=CCC/C(C)=C/Cc1cc(-c2coc3cc(O)ccc3c2=O)ccc1O [CA, Corylifol A]
CLint (UGT1A8): 135.59 µL/min/mg | correlation (r) between CA-7-O-glucuronidation and β-estradiol-3-O-glucuronidation (UGT1A1): 0.668 | fmet value of CA (MRP4): significant decrease | IC50 [1]: 32300 ± 3200 nM | IC50 (human carboxylesterase 2; read-out: IC50, human carboxylesterase 2): 620 nM | Ki (human carboxylesterase 2; read-out: Ki, human carboxylesterase 2): 870 nM | IC50, cytotoxic activity [2]: 13.5 µg/mL (≈ 34.6 µM)
